From ChEMBL document CHEMBL3822447, “4-(1,2-diarylbut-1-en-1-yl)isobutyranilide derivatives as inhibitors of topoisomerase II” (2016)
Calls of active or inactive are those of the source. No cut-off for these calls is given here.

Tests used:
[1] = Cytotoxicity against human OVCAR5 cells assessed as cell growth inhibition after 72 hrs by MTS assay; format: functional; settings: OVCAR-5, 72 h
How it was run: (§1)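 Cells grown in RPMI1640 with 10% FBS and 2 mM glutamine at 37°C, 5% CO2; plated at 15 000 cells/mL, treated with compounds 72 h after plating, and survival read by MTS after a further 72 h; dose-response curves plotted.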

HeLa [2] = test: Cytotoxicity against human HeLa cells assessed as cell growth inhibition after 72 hrs by trypan blue assay; format: functional
How it was run: (§2)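 HeLa (F-12 HAM) and MCF-7 (DMEM) kept in medium with 10% heat-inactivated FCS plus antibiotics; 4-5×10^4 cells/well seeded, compounds added after 24 h at various concentrations, then 72 h more. Viable cells counted by trypan blue; GI50 is the concentration giving 50% fewer cells than control. Mean ± SD from at least three independent experiments.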

MCF7 = test: Cytotoxicity against human MCF7 cells assessed as cell growth inhibition after 72 hrs by trypan blue assay; format: functional; settings: MCF7, 72 h; how it was run: as §2
A2780 = test: Cytotoxicity against human A2780 cells assessed as cell growth inhibition after 72 hrs by MTS assay; format: functional; settings: A2780, 72 h; how it was run: as §1
HeLa [3] = test: Induction of mitochondrial membrane depolarization in human HeLa cells at 25 uM after 28 hrs by JC-1 staining-based flow cytometric analysis (reference value: 4%); format: functional
How it was run: (§3)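 HeLa cells (2.0 x 10^5) seeded, compound added after 24 h, then incubated 28 h. Cells loaded with JC-1 working solution for 30 min at 37°C, washed twice and read in assay buffer by flow cytometry. Loss of red aggregate fluorescence scored as depolarized (JC-1 monomer) cells.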

HeLa [4] = test: Induction of apoptosis in human HeLa cells assessed as late apoptotic cells at 50 uM after 28 hrs by annexin V/FITC/propidium iodide staining-based flow cytometry (reference value: 1.2%); format: functional
HeLa [5] = test: Induction of apoptosis in human HeLa cells assessed as early apoptotic cells at 50 uM after 28 hrs by annexin V/FITC/propidium iodide staining-based flow cytometry (reference value: 2.6%); format: functional
HeLa [6] = test: Induction of apoptosis in human HeLa cells assessed as viable cells at 50 uM after 28 hrs by annexin V/FITC/propidium iodide staining-based flow cytometry (reference value: 95.3%); format: functional; settings: read-out: Activity
HeLa [7] = test: Induction of apoptosis in human HeLa cells assessed as dead cells at 50 uM after 28 hrs by annexin V/FITC/propidium iodide staining-based flow cytometry (reference value: 1%); format: functional
How it was run: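 HeLa cells (2.0 x 10^5 per plate) seeded, grown 24 h in F-12 [HAM] with 10% heat-inactivated fetal calf serum, then exposed to test agent in complete medium for 28 h at 37 °C, 5% CO2. Cells were resuspended at 10^6 cells/mL in binding buffer and stained with annexin V-FITC plus propidium iodide for 15 min in the dark at room temperature. Read by flow cytometry.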

HeLa [8] = test: Induction of mitochondrial membrane depolarization in human HeLa cells after 28 hrs by JC-1 staining-based flow cytometric analysis; format: functional, cell-based; how it was run: as §3
HeLa [9] = test: Induction of mitochondrial membrane depolarization in human HeLa cells at 10 uM after 28 hrs by JC-1 staining-based flow cytometric analysis (reference value: 4%); format: functional; how it was run: as §3
[10] = target: DNA topoisomerase 2-alpha (Homo sapiens) (UniProt P11388); test: Inhibition of human recombinant topoisomerase 2 alpha-mediated relaxation of supercoiled pBR322 plasmid DNA at 50 to 100 uM after 60 mins by electrophoretic analysis
Chain of DNA topoisomerase 2-alpha (Homo sapiens) (P11388 whole entry): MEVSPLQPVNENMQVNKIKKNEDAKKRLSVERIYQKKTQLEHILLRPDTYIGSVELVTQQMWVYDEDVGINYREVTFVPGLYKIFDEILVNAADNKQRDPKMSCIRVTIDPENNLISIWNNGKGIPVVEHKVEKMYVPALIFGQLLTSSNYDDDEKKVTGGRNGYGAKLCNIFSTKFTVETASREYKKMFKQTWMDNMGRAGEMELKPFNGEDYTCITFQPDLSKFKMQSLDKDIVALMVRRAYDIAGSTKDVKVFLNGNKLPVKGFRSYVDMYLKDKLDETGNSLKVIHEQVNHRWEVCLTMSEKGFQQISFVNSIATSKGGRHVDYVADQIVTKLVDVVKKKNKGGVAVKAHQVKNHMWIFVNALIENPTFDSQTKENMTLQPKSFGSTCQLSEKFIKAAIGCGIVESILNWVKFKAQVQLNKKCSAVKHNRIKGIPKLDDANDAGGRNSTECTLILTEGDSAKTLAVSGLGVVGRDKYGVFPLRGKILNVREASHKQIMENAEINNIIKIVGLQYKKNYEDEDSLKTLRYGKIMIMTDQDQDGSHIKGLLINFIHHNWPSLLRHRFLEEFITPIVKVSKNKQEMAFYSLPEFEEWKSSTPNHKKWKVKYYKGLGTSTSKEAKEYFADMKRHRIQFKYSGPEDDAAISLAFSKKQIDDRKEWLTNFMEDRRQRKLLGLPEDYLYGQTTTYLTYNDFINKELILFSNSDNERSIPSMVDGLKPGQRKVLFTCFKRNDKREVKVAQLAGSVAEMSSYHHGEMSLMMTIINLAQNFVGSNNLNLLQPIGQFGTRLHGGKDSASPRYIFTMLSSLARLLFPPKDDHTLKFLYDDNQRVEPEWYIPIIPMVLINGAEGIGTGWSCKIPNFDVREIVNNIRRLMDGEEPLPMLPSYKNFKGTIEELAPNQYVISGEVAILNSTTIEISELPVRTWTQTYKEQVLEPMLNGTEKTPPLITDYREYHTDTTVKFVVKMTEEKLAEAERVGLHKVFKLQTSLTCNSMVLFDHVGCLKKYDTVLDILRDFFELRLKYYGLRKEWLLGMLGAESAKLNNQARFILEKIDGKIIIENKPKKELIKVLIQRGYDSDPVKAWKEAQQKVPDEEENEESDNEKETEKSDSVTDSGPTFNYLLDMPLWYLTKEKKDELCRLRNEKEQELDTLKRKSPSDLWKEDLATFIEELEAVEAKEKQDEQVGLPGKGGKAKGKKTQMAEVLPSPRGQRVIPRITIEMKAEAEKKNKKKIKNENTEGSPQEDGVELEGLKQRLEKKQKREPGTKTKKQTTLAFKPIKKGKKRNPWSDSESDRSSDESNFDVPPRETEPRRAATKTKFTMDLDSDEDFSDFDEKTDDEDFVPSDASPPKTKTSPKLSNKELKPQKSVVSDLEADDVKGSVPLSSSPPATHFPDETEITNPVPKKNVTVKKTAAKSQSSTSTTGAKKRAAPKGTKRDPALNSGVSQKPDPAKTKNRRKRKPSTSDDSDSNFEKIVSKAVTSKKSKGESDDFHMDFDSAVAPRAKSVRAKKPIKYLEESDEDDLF
How it was run: (§4)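 Relaxation assay: 0.25 µg supercoiled pBR322 incubated with 1U human recombinant topoisomerase IIα and compound for 60 min at 37°C; m-AMSA reference at 10 µM. Stopped with SDS stop buffer plus 50 µg/mL proteinase K for 30 min at 37°C, run on 1% agarose, then stained with 1 µg/mL ethidium bromide in TAE.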

[11] = target: DNA topoisomerase 2-alpha (Homo sapiens) (UniProt P11388); test: Inhibition of human recombinant topoisomerase 2 alpha-mediated relaxation of supercoiled pBR322 plasmid DNA at 10 to 50 uM after 60 mins by electrophoretic analysis; how it was run: as §4
[12] = target: T1, DNA topoisomerase 1 (Homo sapiens) (UniProt P11387); test: Inhibition of human recombinant topoisomerase 1-mediated relaxation of supercoiled pBR322 plasmid DNA at 100 uM after 60 mins by electrophoretic analysis
T1 sequence (whole entry): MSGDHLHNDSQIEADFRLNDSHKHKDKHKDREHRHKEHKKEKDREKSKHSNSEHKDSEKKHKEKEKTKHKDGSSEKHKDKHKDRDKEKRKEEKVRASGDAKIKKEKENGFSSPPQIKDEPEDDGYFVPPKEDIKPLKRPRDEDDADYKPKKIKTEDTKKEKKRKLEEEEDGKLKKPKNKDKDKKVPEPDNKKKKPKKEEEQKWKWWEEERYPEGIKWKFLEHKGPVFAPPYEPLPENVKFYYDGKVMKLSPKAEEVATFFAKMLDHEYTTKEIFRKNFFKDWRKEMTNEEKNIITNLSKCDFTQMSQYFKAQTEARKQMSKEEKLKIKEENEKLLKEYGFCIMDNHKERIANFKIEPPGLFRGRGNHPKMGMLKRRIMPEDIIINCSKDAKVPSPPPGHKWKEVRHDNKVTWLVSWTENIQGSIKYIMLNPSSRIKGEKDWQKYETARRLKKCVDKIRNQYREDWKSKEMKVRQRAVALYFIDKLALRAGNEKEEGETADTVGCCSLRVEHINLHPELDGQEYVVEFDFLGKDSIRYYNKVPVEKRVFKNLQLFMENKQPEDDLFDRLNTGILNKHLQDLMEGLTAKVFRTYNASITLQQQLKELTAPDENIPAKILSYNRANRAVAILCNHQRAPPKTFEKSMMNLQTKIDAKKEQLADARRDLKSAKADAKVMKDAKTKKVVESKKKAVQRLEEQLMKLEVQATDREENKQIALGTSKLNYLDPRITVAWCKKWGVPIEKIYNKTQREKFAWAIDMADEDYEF
How it was run: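 Relaxation assay: 0.25 µg supercoiled pBR322 incubated with 2U human recombinant topoisomerase I and compound for 60 min at 37°C. Stopped with SDS stop buffer plus 50 µg/mL proteinase K for 30 min at 37°C, run on 1% agarose at room temperature, then stained with 1 µg/mL ethidium bromide in TAE.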

[13] = target: DNA topoisomerase 2-alpha (Homo sapiens) (UniProt P11388); test: Poisoning activity at human recombinant topoisomerase 2 alpha using supercoiled pBR322 plasmid DNA as substrate assessed as stabilization of covalent DNA-enzyme complex at 50 uM after 60 mins by electrophoretic analysis
How it was run: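 Cleavage assay: 0.25 µg supercoiled pBR322 with 10 U human recombinant topoisomerase IIα and compound, 60 min at 37°C. Stopped with SDS buffer and 50 µg/mL proteinase K for 30 min at 37°C, then resolved on 1% agarose containing 0.5 µg/mL ethidium bromide in TBE, with UV imaging.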

HeLa [14] = test: Induction of mitochondrial membrane depolarization in human HeLa cells at 15 uM after 28 hrs by JC-1 staining-based flow cytometric analysis (reference value: 4%); format: functional; how it was run: as §3

CC/C(=C(\c1ccc(NC(=O)C(C)C)cc1)c1ccc(OC)cc1)c1ccc(O)cc1
GI50 [1]: 23.6 µM
GI50 (HeLa [2]): 3.7 µM
GI50 (MCF7): 9 µM
GI50 (A2780): 5.7 µM

CC/C(=C(\c1ccccc1)c1ccc(OCCN(C)C)cc1)c1ccccc1 [TAMOXIFEN]
GI50 [1]: 32 µM
Activity (HeLa [3]): 26.2%
GI50 (HeLa [2]): 12 µM
GI50 (MCF7): 6.5 µM
GI50 (A2780): 30.3 µM
Activity (HeLa [4]): 28%
Activity (HeLa [5]): 29.9%
viability at 50 µM (HeLa [6]): 39.4%
Activity (HeLa [7]): 2.7%
Activity (HeLa [8]): Dose-dependent effect
Activity (HeLa [9]): 3.9%
inhibition [10]: inactive

CC/C(=C(\c1ccc(NC(=O)C(C)C)cc1)c1ccc(OC)cc1)c1ccc(OCc2ccccc2)cc1
GI50 [1]: > 50 µM
GI50 (HeLa [2]): > 30 µM
GI50 (MCF7): > 30 µM
GI50 (A2780): > 50 µM

CC/C(=C(/c1ccc(O)cc1)c1ccc(NC(=O)C(C)C)cc1)c1ccccc1
GI50 [1]: > 50 µM
GI50 (HeLa [2]): 9.9 µM
GI50 (MCF7): 16.4 µM
GI50 (A2780): 32.6 µM

CC/C(=C(\c1ccc(NC(=O)C(C)C)cc1)c1ccc(OC)cc1)c1ccc(Cl)cc1Cl
GI50 [1]: > 50 µM
GI50 (HeLa [2]): 5.5 µM
GI50 (MCF7): 13.2 µM
GI50 (A2780): 8.2 µM

CC/C(=C(/c1ccc(O)cc1)c1ccc(NC(=O)C(C)C)cc1)c1ccc(Cl)cc1Cl
GI50 [1]: 32.3 µM
GI50 (HeLa [2]): 20.3 µM
GI50 (MCF7): 26.6 µM
GI50 (A2780): 28.1 µM

CC/C(=C(/c1ccc(NC(=O)C(C)C)cc1)c1ccc(OC)cc1)c1ccc(Cl)cc1Cl
GI50 [1]: > 50 µM
Activity (HeLa [3]): 80.3%
GI50 (HeLa [2]): 2.2 µM
GI50 (MCF7): 6.6 µM
GI50 (A2780): 3.8 µM
inhibition [11]: Active
Activity (HeLa [4]): 21.8%
Activity (HeLa [5]): 44.4%
viability at 50 µM (HeLa [6]): 31.7%
Activity (HeLa [7]): 2.1%
Activity (HeLa [8]): Dose-dependent effect
inhibition [12]: inactive
Activity [13]: Active
Activity (HeLa [9]): 51.8%
Activity (HeLa [14]): 75.7%

CC/C(=C(/c1ccc(NC(=O)C(C)C)cc1)c1ccc(OC)cc1)c1ccccc1
GI50 [1]: > 50 µM
GI50 (HeLa [2]): > 30 µM
GI50 (MCF7): > 30 µM
GI50 (A2780): > 50 µM

CC/C(=C(/c1ccccc1)c1ccc(NC(=O)C(C)C)cc1)c1ccc(Cl)cc1Cl
GI50 [1]: > 50 µM
GI50 (HeLa [2]): 8.2 µM
GI50 (MCF7): 17.5 µM
GI50 (A2780): > 50 µM

CC/C(=C(\c1ccccc1)c1ccc(NC(=O)C(C)C)cc1)c1ccc(OCc2ccccc2)cc1
GI50 [1]: > 50 µM
GI50 (HeLa [2]): 10.2 µM
GI50 (MCF7): > 30 µM
GI50 (A2780): 8.8 µM

CC/C(=C(\c1ccccc1)c1ccc(NC(=O)C(C)C)cc1)c1ccccc1
GI50 [1]: > 50 µM
GI50 (HeLa [2]): > 30 µM
GI50 (MCF7): > 30 µM
GI50 (A2780): > 50 µM
